Reference: ChEMBL document CHEMBL1136122, “Are 5'-O-carbamate-2',3'-dideoxythiacytidine new anti-HIV and anti-HBV nucleoside drugs or prodrugs?” (Bioorg Med Chem Lett, 2003)

How the values were obtained:
HepG2 = experiment: In vitro concentration required to inhibit HBV DNA secretion by HepG2.2.15 transfected by HBV; type: functional, cell-based; settings: Homo sapiens
Method in brief: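 Used HepG2.2.15 cells stably transfected with HBV, following a standard procedure. EC50 is the concentration giving 50% inhibition of HBV DNA secretion, reported with standard deviation.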

MT4 [1] = experiment: In vitro concentration required to cause death of uninfected MT-4 cell; type: functional; settings: Homo sapiens
MT4 [2] = experiment: In vitro concentration required to inhibit the cytopathicity of HIV-1 IIIB on MT-4 cell; type: functional, cell-based; settings: Homo sapiens
Method in brief: (§1)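 EC50 is reported with standard deviation. In MT-4 cells it is 50% protection from HIV-1 cytopathicity. In PBMCs it is 50% inhibition of HIV-1 replication.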

[3] = In vitro concentration required to cause death of uninfected PBMCs cell (peripheral blood mononuclear cells); type: functional; settings: Homo sapiens, PBMC
[4] = In vitro concentration required to inhibit the HIV-1 LA1 replication on PBMCs cell (peripheral blood mononuclear cells); type: functional, cell-based; settings: Homo sapiens, PBMC; method in brief: as §1
[5] = Selectivity (CC50/EC50) for death of uninfected MT4 cell to that of inhibition of cytopathicity of HIV-1 IIIB on MT-4 cell; type: functional
[6] = Selectivity (CC50/EC50) for death of uninfected PBMCs to that of inhibition of […] of HIV-1 LA1 on PBMCs (peripheral blood mononuclear cells); type: functional
MT4 [7] = experiment: In vitro concentration required to inhibit the cytopathicity of HIV-1 IIIB on MT-4 cell; NA=no activity; type: functional, cell-based, Homo sapiens; method in brief: as §1

Row | Compound | EC50 (HepG2) | CC50 (MT4 [1]) | EC50 (MT4 [2]) | CC50 [3] | EC50 [4] | SI [5] | SI [6] | EC50 (MT4 [7])
1 | Nc1ccn(C2CSC(COC(=O)NCCCCO)O2)c(=O)n1 (centres undefined) | 5 µM | > 217 µM | > 200 µM | > 10 µM | > 10 µM |  |  | 
2 | CCOP(=O)(CNC(=O)OCC1OC(n2ccc(N)nc2=O)CS1)OCC (centres undefined) | > 5 µM | > 233 µM | 126 µM | > 10 µM | 10 µM | >2 | >1 | 
3 | NCCCCNC(=O)OCC1OC(n2ccc(N)nc2=O)CS1 (centres undefined) | 1 µM | > 218 µM | 15 µM | > 10 µM | 10 µM | >14 | >1 | 
4 | NCCCNC(=O)OCC1OC(n2ccc(N)nc2=O)CS1 (centres undefined) | 1 µM | > 282 µM | 27 µM | > 10 µM | 1 µM | >10 | >10 | 
5 | CCCCNC(=O)OCC1OC(n2ccc(N)nc2=O)CS1 (centres undefined) | 1 µM | > 283 µM | 26 µM | > 10 µM | 5 µM | >11 | >2 | 
6 | CCCNC(=O)OCC1OC(n2ccc(N)nc2=O)CS1 (centres undefined) | 5 µM | > 285 µM | 32 µM | > 10 µM | 10 µM | >9 | >1 | 
7 | Nc1ccn(C2CSC(COC(=O)NCCCCCCO)O2)c(=O)n1 (centres undefined) | 5 µM | > 208 µM | 75 µM | > 10 µM | 10 µM | >3 | >1 | 
8 | Nc1ccn(C2CSC(COC(=O)NCP(=O)(O)O)O2)c(=O)n1 (centres undefined) | 5 µM | > 322 µM |  | > 10 µM | > 10 µM |  |  | Not Active
9 | NCCCOC(=O)OCC1OC(n2ccc(N)nc2=O)CS1 (centres undefined) | 0.5 µM | > 17 µM | 0.3 µM | > 10 µM | 0.01 µM | >57 | >1000 | 
10 | NCCCCOC(=O)OCC1OC(n2ccc(N)nc2=O)CS1 (centres undefined) | 1 µM | > 218 µM | 0.8 µM | > 10 µM | 0.1 µM | >260 | > 100 | 
11 | Nc1ccn(C2CSC(COC(=O)NCCCO)O2)c(=O)n1 (centres undefined) | 1 µM | > 281 µM | > 254 µM | > 10 µM | > 10 µM |  | >1 | 
12 | Nc1ccn([C@@H]2CS[C@H](CO)O2)c(=O)n1 [LAMIVUDINE] | 0.4 µM | > 44 µM | 0.4 µM | > 10 µM | 0.01 µM | >107 | >1000 | 
